Results published in ChEMBL document CHEMBL1641376, “Novel bis-, tris-, and tetrakis-tertiary amino analogs as antagonists at neuronal nicotinic receptors that mediate nicotine-evoked dopamine release” (Bioorg Med Chem Lett, 2011).

Experiments:
Format in all cases: functional, tissue-based
[1] = molecular target: Neuronal acetylcholine receptor subunit alpha-6 (Rattus norvegicus, UniProt P43143); assay: Antagonist activity at alpha6 nAChR in rat striatum assessed as inhibition of nicotine-induced [3H]dopamine release
Chain of Neuronal acetylcholine receptor subunit alpha-6 (P43143 whole entry, the tested form may be a part): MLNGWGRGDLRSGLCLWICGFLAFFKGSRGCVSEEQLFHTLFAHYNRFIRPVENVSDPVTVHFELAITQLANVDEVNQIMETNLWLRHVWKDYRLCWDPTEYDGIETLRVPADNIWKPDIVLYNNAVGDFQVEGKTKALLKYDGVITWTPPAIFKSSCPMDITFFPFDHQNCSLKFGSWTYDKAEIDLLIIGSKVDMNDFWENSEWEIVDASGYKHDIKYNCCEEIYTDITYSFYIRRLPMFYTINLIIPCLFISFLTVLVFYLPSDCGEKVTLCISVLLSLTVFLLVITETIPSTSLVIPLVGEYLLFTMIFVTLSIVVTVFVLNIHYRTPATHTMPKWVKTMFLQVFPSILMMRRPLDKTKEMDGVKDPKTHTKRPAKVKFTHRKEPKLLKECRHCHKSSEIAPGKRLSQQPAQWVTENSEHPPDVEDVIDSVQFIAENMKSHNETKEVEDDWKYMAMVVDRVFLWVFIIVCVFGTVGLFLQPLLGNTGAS
Summary of the method: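 Superfused rat striatal slices preloaded with [3H]DA; release evoked by 10 μM nicotine. Screening used 100 nM analogue, with inhibition expressed as % of the nicotine response without analogue (≥3 independent experiments, each in duplicate). Compounds giving >40% inhibition had full concentration-response curves run to derive IC50 and Imax (4–6 independent experiments).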

[2] = molecular target: Neuronal acetylcholine receptor subunit alpha-6 (Rattus norvegicus) (UniProt P43143); assay: Antagonist activity at alpha6 nAChR in rat striatum assessed as inhibition of nicotine-induced [3H]dopamine release relative to nicotine
Chain of Neuronal acetylcholine receptor subunit alpha-6 (Rattus norvegicus) (P43143 whole entry, the tested form may be a part): as above
Summary of the method: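 [3H]DA release from superfused rat striatal slices was evoked by 10 μM nicotine and tested across a full analogue concentration range. IC50 and Imax were derived from the concentration-response curves, with inhibition relative to the nicotine response in the absence of analogue. 4–6 independent experiments.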

[3] = molecular target: Neuronal acetylcholine receptor subunit alpha-6 (Rattus norvegicus) (UniProt P43143); assay: Antagonist activity at alpha6 nAChR in rat striatum assessed as inhibition of nicotine-induced [3H]dopamine release at 100 nM relative to control
Summary of the method: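 Superfused rat striatal slices preloaded with [3H]DA. Nicotine-evoked [3H]DA release was elicited by 10 μM nicotine with 100 nM analogue present. Inhibition is expressed as a percentage of the nicotine response under control conditions without analogue. At least 3 independent experiments, each in duplicate.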

Row | Structure (SMILES) | IC50 [1] [nM] | Imax [2] [%] | inhibition [3] [%]
1 | c1ccc2c[n+](CCCCCCCCCCCC[n+]3ccc4ccccc4c3)ccc2c1 | 40 | 53 | 
2 | CC1=CCCN(CCCCCCCCCCCCN2CCC=C(C)C2)C1 | 0.95 | 60 | 50
3 | c1ccc2c(c1)CCN(CCCCCc1cc(CCCCCN3CCc4ccccc4C3)c(CCCCCN3CCc4ccccc4C3)cc1CCCCCN1CCc3ccccc3C1)C2 | 205 | 64 | 84
4 | OCCCc1ccc[n+](CCCCCc2cc(CCCCC[n+]3cccc(CCCO)c3)c(CCCCC[n+]3cccc(CCCO)c3)cc2CCCCC[n+]2cccc(CCCO)c2)c1 | 3 | 63 | 41
5 | C(#Cc1ccccc1C#CCCC[n+]1ccc2ccccc2c1)CCC[n+]1ccc2ccccc2c1 | 63 | 59 | 
6 | Cc1ccc[n+](CCCCCCCCCC[n+]2cccc(C)c2)c1 | 180 | 63 | 
7 | c1ccc2c[n+](CCCCCCCCCC[n+]3ccc4ccccc4c3)ccc2c1 | 70 | 95 | 
8 | C(#Cc1ccccc1C#CCCCN1CCc2ccccc2C1)CCCN1CCc2ccccc2C1 |  |  | 18
9 | Cc1ccc[n+](CCCC#Cc2cc(C#CCCC[n+]3cccc(C)c3)cc(C#CCCC[n+]3cccc(C)c3)c2)c1 | 0.2 | 67 | 40
10 | c1ccc2c(c1)CCN(CCCCCc1cc(CCCCCN3CCc4ccccc4C3)cc(CCCCCN3CCc4ccccc4C3)c1)C2 | 0.35 | 58 | 58
11 | c1ccc2c(c1)CCN(CCCCCCCCCCCCN1CCc3ccccc3C1)C2 | 8.59 | 76 | 
12 | CC1=CCCN(CCCC#Cc2cc(C#CCCCN3CCC=C(C)C3)cc(C#CCCCN3CCC=C(C)C3)c2)C1 | 3.22 | 67 | 83
13 | c1ccc2c[n+](CCCCCc3cc(CCCCC[n+]4ccc5ccccc5c4)c(CCCCC[n+]4ccc5ccccc5c4)cc3CCCCC[n+]3ccc4ccccc4c3)ccc2c1 | 56 | 52 | 
14 | c1ccc2c(c1)CCN(CCCCCCCCCCN1CCc3ccccc3C1)C2 | 9.91 | 74 | 
15 | OCCCC1=CCCN(CCCCCc2cc(CCCCCN3CCC=C(CCCO)C3)c(CCCCCN3CCC=C(CCCO)C3)cc2CCCCCN2CCC=C(CCCO)C2)C1 | 30 | 64 | 40
16 | CC1=CCCN(CCCCCCCCCCN2CCC=C(C)C2)C1 | 37.4 | 65 | 36
17 | c1ccc2c[n+](CCCCCc3cc(CCCCC[n+]4ccc5ccccc5c4)cc(CCCCC[n+]4ccc5ccccc5c4)c3)ccc2c1 |  |  | 28
18 | Cc1ccc[n+](CCCCCCCCCCCC[n+]2cccc(C)c2)c1 | 2 | 63 | 
